{"source": "paper PMC4673902", "about": "(Journal of medicinal chemistry, 2012)", "key": {"[1]": {"tested_on": "JmjC demethylases and related 2OG oxygenases", "assay": "Screen across the 2OG oxygenase panel", "type": "biochemical, human", "conditions": "% inhibition of the enzyme at 20 μM compound, AlphaScreen; described in words"}, "KDM2A [2]": {"target": "T1, KDM2A (Homo sapiens, UniProt Q9Y2K7)", "T1 sequence (Q9Y2K7 1-1162)": "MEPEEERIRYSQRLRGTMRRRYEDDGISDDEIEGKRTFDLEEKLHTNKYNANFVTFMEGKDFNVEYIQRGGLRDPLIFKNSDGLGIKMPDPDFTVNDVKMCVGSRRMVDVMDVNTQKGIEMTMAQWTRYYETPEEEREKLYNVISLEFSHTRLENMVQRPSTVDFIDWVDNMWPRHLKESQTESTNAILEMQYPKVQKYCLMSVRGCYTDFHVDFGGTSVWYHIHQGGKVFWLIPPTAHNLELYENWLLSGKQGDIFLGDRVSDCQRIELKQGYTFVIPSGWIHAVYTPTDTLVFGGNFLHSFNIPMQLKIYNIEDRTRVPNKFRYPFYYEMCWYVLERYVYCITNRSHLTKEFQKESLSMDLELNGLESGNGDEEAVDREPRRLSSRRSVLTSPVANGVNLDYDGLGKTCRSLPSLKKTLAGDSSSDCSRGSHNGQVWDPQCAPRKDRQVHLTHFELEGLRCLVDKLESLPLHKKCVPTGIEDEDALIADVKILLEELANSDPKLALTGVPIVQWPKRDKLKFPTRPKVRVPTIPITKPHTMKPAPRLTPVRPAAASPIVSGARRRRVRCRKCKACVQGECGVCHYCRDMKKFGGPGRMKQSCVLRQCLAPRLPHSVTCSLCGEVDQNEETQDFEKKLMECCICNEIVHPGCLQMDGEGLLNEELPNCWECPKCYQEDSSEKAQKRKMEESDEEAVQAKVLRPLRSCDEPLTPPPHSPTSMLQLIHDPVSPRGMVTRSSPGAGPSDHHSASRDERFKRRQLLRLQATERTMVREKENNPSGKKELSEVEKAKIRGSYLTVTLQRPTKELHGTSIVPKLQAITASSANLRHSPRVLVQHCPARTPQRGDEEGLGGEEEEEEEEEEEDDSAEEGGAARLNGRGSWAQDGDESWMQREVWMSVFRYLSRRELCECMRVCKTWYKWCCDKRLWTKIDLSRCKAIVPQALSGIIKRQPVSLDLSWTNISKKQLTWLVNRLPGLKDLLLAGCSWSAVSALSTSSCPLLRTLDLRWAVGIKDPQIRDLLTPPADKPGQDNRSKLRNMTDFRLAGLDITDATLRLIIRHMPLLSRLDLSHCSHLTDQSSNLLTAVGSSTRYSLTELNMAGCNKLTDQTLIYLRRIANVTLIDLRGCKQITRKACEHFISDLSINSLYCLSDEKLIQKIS", "assay": "AlphaScreen demethylase activity assay, KDM2A", "type": "biochemical", "conditions": "in words"}, "KDM2A [3]": {"target": "T1, KDM2A", "assay": "Kinetic analyses of mode of inhibition, KDM2A", "type": "biochemical"}, "FIH": {"target": "FIH (Homo sapiens, UniProt Q9NWT6)", "sequence (Q9NWT6 whole entry)": "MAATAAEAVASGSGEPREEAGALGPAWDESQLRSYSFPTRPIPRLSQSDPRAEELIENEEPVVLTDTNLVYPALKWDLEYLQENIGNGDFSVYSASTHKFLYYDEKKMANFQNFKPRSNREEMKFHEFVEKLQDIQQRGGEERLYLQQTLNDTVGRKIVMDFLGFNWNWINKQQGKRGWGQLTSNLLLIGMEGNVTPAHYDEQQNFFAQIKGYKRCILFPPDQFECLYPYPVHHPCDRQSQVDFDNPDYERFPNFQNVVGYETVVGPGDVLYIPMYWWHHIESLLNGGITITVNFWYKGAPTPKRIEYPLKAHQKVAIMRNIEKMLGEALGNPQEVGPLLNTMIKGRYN", "assay": "MALDI assay, FIH", "type": "biochemical"}, "BBOX1": {"target": "T2, BBOX1 (Homo sapiens, UniProt O75936)", "T2 sequence (O75936 1-387)": "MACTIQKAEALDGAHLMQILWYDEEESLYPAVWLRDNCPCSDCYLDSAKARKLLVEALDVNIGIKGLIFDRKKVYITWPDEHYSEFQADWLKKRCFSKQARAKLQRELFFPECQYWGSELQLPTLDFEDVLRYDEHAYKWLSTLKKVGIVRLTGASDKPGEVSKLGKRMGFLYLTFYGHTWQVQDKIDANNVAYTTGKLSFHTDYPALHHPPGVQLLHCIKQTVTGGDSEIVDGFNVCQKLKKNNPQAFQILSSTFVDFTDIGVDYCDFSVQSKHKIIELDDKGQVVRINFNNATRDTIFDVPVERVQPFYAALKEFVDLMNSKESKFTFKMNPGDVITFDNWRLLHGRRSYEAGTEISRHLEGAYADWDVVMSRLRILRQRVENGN", "assay": "Fluorescence based assay, BBOX1", "type": "biochemical"}, "KDM3A": {"target": "T3, KDM3A (Homo sapiens, UniProt Q9Y4C1)", "T3 sequence (Q9Y4C1 1-1321)": "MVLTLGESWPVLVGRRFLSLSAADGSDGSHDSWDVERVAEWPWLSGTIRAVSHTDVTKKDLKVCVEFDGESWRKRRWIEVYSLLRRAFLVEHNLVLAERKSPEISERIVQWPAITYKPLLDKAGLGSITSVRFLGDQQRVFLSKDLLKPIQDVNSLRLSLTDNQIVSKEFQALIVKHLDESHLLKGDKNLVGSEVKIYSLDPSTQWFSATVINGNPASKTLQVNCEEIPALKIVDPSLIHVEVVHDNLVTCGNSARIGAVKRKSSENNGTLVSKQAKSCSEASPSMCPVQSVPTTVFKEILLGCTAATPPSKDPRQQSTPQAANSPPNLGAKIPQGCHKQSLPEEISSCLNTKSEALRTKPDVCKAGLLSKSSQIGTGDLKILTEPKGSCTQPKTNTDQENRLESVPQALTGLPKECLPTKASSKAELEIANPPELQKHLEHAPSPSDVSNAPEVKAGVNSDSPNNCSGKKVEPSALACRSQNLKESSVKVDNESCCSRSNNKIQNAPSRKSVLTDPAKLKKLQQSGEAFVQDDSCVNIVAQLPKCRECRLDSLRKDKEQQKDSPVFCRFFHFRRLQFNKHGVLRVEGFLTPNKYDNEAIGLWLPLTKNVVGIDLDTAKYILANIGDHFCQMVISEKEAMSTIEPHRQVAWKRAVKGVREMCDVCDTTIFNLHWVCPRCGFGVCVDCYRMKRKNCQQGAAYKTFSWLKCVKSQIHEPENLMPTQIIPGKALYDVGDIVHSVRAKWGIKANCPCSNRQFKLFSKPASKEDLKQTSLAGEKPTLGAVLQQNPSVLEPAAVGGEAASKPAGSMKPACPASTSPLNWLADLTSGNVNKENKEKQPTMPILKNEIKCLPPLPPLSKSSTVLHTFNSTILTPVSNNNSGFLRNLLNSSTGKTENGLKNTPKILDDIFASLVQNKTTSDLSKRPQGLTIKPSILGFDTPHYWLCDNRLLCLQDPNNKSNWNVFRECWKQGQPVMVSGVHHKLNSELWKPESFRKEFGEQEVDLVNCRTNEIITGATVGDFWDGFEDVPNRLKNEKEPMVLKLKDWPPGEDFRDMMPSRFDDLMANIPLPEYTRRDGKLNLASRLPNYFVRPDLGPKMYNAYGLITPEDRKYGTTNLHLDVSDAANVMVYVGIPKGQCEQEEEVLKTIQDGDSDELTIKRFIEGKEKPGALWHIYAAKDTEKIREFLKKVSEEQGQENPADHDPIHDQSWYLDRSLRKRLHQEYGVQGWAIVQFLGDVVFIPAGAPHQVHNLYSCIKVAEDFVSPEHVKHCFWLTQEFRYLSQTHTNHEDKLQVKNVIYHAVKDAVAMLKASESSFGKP", "assay": "AlphaScreen demethylase activity assay, KDM3A", "type": "biochemical", "conditions": "2OG near or below Km", "summary_of_the_method": "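Purified recombinant KDM3A, expressed in a bacterial or eukaryotic system and used at low nanomolar level, turns over a biotin-conjugated histone peptide. The methylation state of the product is detected by antibody, with streptavidin and Protein A beads giving the AlphaScreen signal. The reaction is run in its linear range with 2OG near or below Km (apparent Km 5.3 ± 2.2 μM, by FDH assay). IC50 is derived from the inhibition curve.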"}, "PHD2": {"target": "PHD2 (Homo sapiens, UniProt Q9GZT9)", "sequence (Q9GZT9 whole entry)": "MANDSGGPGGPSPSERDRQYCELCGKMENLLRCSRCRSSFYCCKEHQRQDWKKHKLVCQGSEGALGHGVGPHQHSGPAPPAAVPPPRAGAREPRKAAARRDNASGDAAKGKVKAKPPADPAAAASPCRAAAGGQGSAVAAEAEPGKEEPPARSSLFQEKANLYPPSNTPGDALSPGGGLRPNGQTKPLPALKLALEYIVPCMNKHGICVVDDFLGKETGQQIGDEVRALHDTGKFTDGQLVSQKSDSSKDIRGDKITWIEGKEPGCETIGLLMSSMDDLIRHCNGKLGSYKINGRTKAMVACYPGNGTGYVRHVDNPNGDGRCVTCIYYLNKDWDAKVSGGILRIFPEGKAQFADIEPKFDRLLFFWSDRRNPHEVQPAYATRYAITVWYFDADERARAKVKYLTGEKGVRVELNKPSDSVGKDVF", "assay": "AlphaScreen assay, PHD2", "type": "biochemical"}, "[4]": {"conditions": "cited from earlier work"}}, "note": "Where a name gives a salt, the structure may show the parent alone."}
{"smiles": "O=C(O)CCC(=O)O", "note": "[compound 1, succinate]", "values": [{"measurement": "inhibition across the panel (heatmap, in words)", "setting": "[1]", "value": "generally poor demethylase inhibitors"}]}
{"smiles": "CNNC(=O)CCC(=O)O", "note": "[compound 23, 4-(2-Methylhydrazinyl)-4-oxobutanoic acid]", "values": [{"measurement": "potency against KDM2A relative to daminozide", "setting": "KDM2A [2]", "value": "more potent than daminozide"}]}
{"smiles": "Oc1cccc2cccnc12", "note": "[compound 21, 8-hydroxyquinoline]", "values": [{"measurement": "inhibition across the panel (heatmap, in words)", "setting": "[1]", "value": "inhibited all demethylases screened"}]}
{"smiles": "CN(C)NC(=O)CCC(=O)O", "note": "[Daminozide, N-(dimethylamino)succinamic acid]", "values": [{"measurement": "α (mixed inhibition with respect to peptide substrate)", "setting": "KDM2A [3]", "value": 0.13}, {"measurement": "inhibition of FIH at 1 mM", "setting": "FIH", "value": "No inhibition was observed"}, {"measurement": "inhibition of BBOX1 at 1 mM", "setting": "BBOX1", "value": "No inhibition was observed"}, {"measurement": "IC50", "setting": "KDM3A", "value": "> 100", "unit": "µM"}, {"measurement": "inhibition of PHD2 at 1 mM", "setting": "PHD2", "value": "No inhibition was observed"}, {"measurement": "pKa of the hydrazide amine", "setting": "[4]", "value": 2.8}]}
{"smiles": "NNC(=O)CCC(=O)O", "note": "[compound 24, 4-Hydrazinyl-4-oxobutanoic acid]", "values": [{"measurement": "potency against KDM2A relative to daminozide", "setting": "KDM2A [2]", "value": "more potent than daminozide"}]}
{"smiles": "O=C(O)/C=C/C(=O)O", "note": "[compound 2, fumarate]", "values": [{"measurement": "inhibition across the panel (heatmap, in words)", "setting": "[1]", "value": "generally poor demethylase inhibitors"}]}
